The values below come from ChEMBL document CHEMBL1138470, “Discovery and characterization of the N-phenyl-N'-naphthylurea class of p38 kinase inhibitors” (Bioorg Med Chem Lett, 2009).

Assay [1] deals with T1, Mitogen-activated protein kinase 14 (Homo sapiens, UniProt Q16539).
For assay [2], the target named is T1, Mitogen-activated protein kinase 14. Kind of assay: Binding affinity to p38alpha assessed as inhibition of ATF2 phosphorylation preincubated for 4 hrs.
For assay [3], the system named is Blood. Kind of assay: Inhibition of LPS-induced TNFalpha production in human whole blood. Format: functional, tissue-based. The method, boiled down: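 LPS-stimulated TNFα production in whole blood from human donors; IC50 reported as geometric mean of 4–12 donor experiments, SD typically ±50% of the value.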
Assay [4] deals with THP-1. Kind of assay: Inhibition of LPS-induced TNFalpha production in human THP1 cells. It is filed as functional, cell-based. The method, boiled down:
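LPS-stimulated TNFα release from THP-1 cells; IC50 values are means of 2–4 experiments, SD for n > 2 typically ±50% of the value.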

For assay [5], the system named is Mus musculus. The assay is described as follows: Inhibition of LPS-induced endotoxemia in mouse assessed as inhibition of TNFalpha production at 3 mg/kg, po. Format: functional. The method, boiled down:
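Mouse LPS-induced endotoxemia model; compound given orally at 3 mg/kg, and TNFα production is measured and expressed as percent inhibition.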

In general, IC50 refers to the midpoint of a concentration-inhibition curve.

Calls of active or inactive are those of the source. No cut-off for these calls is given here.
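Throughout, for Tm: thermal denaturation measurement of the p38alpha–inhibitor complex, reporting its melting point as a readout of binding.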

T1 sequence (Q16539 whole entry): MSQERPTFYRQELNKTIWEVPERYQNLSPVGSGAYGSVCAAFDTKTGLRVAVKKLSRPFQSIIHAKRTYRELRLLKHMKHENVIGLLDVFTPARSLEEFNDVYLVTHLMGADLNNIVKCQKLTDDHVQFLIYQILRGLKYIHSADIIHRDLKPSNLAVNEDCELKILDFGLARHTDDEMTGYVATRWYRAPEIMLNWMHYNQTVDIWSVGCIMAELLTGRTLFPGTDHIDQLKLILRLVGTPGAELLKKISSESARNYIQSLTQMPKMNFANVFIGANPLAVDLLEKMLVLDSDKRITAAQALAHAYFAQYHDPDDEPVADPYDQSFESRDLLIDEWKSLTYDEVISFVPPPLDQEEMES

For the compound `COc1c(NC(=O)c2cc3ccccc3s2)cc(C(C)(C)C)cc1NS(C)(=O)=O`, the Tm in assay [1] stood at 51.4 °C. Moreover, the IC50 in assay [2] was found to be 2700 nM.
Consider `COc1c(N)cc(C(C)(C)C)cc1NC(=O)Nc1ccc(-c2ccc(CN3CCOCC3)nc2)c2ccccc12`, for which the IC50 in assay [3] was found to be 22 nM; in assay [4] it was 5 nM. The Tm in assay [1] was determined as 61.5 °C.
Consider `Cc1ccc(C(C)C)cc1NC(=O)Nc1ccc(-c2ccc(CN3CCOCC3)nc2)c2ccccc12`, for which the Tm in assay [1] is 52.3 °C. In assay [4], the IC50 was found to be 76 nM.
For the compound `COc1c(NC(=O)Nc2cccc3ccccc23)cc(C(C)(C)C)cc1NS(C)(=O)=O`, the Tm in assay [1] amounted to 56.3 °C. Moreover, the IC50 in assay [2] was 79 nM.
The matching figures for `COc1c(NC(=O)c2cc3ccccc3o2)cc(C(C)(C)C)cc1NS(C)(=O)=O`: 48.8 °C and 4100 nM.
On to `Cc1ncc(-c2ccc(C(C)(C)C)cc2NC(=O)Nc2ccc(-c3ccc(CN4CCOCC4)nc3)c3ccccc23)cn1`, for which the IC50 in assay [3] was determined as 350 nM; in assay [4] it was 29 nM. In addition, in assay [1], the Tm was found to be 56.6 °C.
The like results for `Cc1ccc(C(C)(C)C)cc1NC(=O)Nc1ccc(OCCN2CCOCC2)c2ccccc12` were, in that order, above 10000 nM, 380 nM and 52.7 °C.
The matching figures for `Cn1nc(C(C)(C)C)cc1NC(=O)Nc1ccc(OCCN2CCOCC2)c2ccccc12`: 10000 nM, 140 nM and 54.5 °C.
The matching figures for `CCc1ccc(C(C)(C)C)cc1NC(=O)Nc1ccc(-c2ccc(CN3CCOCC3)nc2)c2ccccc12`: 700 nM, 8.8 nM and 53.9 °C.
For `COc1c(NC(C)=O)cc(C(C)(C)C)cc1NC(=O)Nc1ccc(-c2ccc(CN3CCOCC3)nc2)c2ccccc12`, the IC50 in assay [3] amounted to 35 nM; in assay [4], 9 nM. The Tm in assay [1] was 63.6 °C.
The like results for `CCC(=O)Nc1cc(C(C)(C)C)cc(NC(=O)Nc2ccc(-c3ccc(CN4CCOCC4)nc3)c3ccccc23)c1OC` were, in that order, 71 nM, 5.1 nM and 58.7 °C.
The matching figures for `Cn1nc(C(C)(C)C)cc1NC(=O)Nc1ccc(-c2ccc(CN3CCOCC3)nc2)c2ccccc12`: 230 nM, 29 nM and 57.9 °C.
On to `COc1ccc(C(C)(C)C)cc1NC(=O)c1cc2ccccc2o1`, for which the Tm in assay [1] stood at 46.2 °C. Besides, the IC50 in assay [2] was above 10000 nM.
Regarding `CNC(=O)c1cc(C(C)(C)C)cc(NC(=O)Nc2ccc(-c3ccc(CN4CCOCC4)nc3)c3ccccc23)c1OC`, the IC50 in assay [3] was found to be 97 nM; in assay [4] it was 10 nM. Also, the Tm in assay [1] was determined as 65.6 °C.
With `COc1c(NC(=O)Nc2ccc(-c3ccc(CN4CCOCC4)nc3)c3ccccc23)cc(C(C)(C)C)cc1C(N)=O`, the IC50 was found to be 74 nM in assay [3] and 9.4 nM in assay [4]. For the same compound, in assay [1], the Tm was determined as 65.5 °C.
The matching figures for `COc1c(NC(=O)Nc2ccc(-c3ccc(CN4CCOCC4)nc3)c3ccccc23)cc(C(C)(C)C)cc1C(=O)N(C)C`: 97 nM, 12 nM and 56.2 °C.
In the case of `COc1c(NC(=O)Nc2ccc(-c3ccc(CN4CCOCC4)nc3)c3ccccc23)cc(C(C)(C)C)cc1N(C)C(C)=O`, the half-inhibitory concentration (IC50) in assay [3] stood at 120 nM; in assay [4], 15 nM. The Tm in assay [1] worked out at 64.9 °C.
With `COc1ccc(C(C)(C)C)cc1NC(=O)Nc1cccc2ccccc12`, the Tm in assay [1] was found to be 50.3 °C. For the same compound, the half-maximal inhibitory concentration (IC50) in assay [2] came out at 3900 nM.
As to `Cc1ccc(-n2nc(C(C)(C)C)cc2NC(=O)Nc2ccc(OCCN3CCOCC3)c3ccccc23)cc1` [DORAMAPIMOD], the IC50 came out at 780 nM in assay [3] and 18 nM in assay [4]. The result in assay [5] was inactive.
On to `COc1ccc(C(C)(C)C)cc1NC(=O)c1cc2ccccc2s1`, for which the Tm in assay [1] is 46.9 °C. In addition, the 50% inhibitory concentration (IC50) in assay [2] is above 10000 nM.
For the compound `COc1c(NC(N)=O)cc(C(C)(C)C)cc1NC(=O)Nc1ccc(-c2ccc(CN3CCOCC3)nc2)c2ccccc12`, the IC50 was found to be 110 nM in assay [3] and 12 nM in assay [4]. For the same compound, the Tm in assay [1] worked out at 56.7 °C.
Turning to `Cc1ccc(C(C)(C)C)cc1NC(=O)Nc1ccc(-c2ccc(CN3CCOCC3)nc2)c2ccccc12`, the IC50 in assay [3] worked out at 180 nM; in assay [4], 9.4 nM. Also, the Tm in assay [1] worked out at 54.6 °C.
Turning to `Cc1ccc(-n2nc(C(C)(C)C)cc2NC(=O)Nc2ccc(-c3ccc(CN4CCOCC4)nc3)c3ccccc23)cc1`, the IC50 in assay [3] came out at 220 nM; in assay [4], 8 nM. Also, the Tm in assay [1] stood at 63.6 °C.
The matching figures for `COC(=O)Nc1cc(C(C)(C)C)cc(NC(=O)Nc2ccc(-c3ccc(CN4CCOCC4)nc3)c3ccccc23)c1OC`: 110 nM, 8.5 nM and 58.1 °C.
